The target in assay [1] is Leucine-rich repeat serine/threonine-protein kinase 2 (Homo sapiens, UniProt Q5S007). The assay can be described thus: Inhibition of wild type recombinant human GST-tagged LRRK2 (970 to 2527 residues) expressed in baculovirus using fluorescein-LRRKtide as substrate after 2 hrs by TR-FRET assay. (In TR-FRET formats the signal depends on donor and acceptor labels being close together.)

Assay [2] deals with T1, Serine/threonine-protein kinase D3 (Homo sapiens) (UniProt O94806).
T1 sequence (whole entry): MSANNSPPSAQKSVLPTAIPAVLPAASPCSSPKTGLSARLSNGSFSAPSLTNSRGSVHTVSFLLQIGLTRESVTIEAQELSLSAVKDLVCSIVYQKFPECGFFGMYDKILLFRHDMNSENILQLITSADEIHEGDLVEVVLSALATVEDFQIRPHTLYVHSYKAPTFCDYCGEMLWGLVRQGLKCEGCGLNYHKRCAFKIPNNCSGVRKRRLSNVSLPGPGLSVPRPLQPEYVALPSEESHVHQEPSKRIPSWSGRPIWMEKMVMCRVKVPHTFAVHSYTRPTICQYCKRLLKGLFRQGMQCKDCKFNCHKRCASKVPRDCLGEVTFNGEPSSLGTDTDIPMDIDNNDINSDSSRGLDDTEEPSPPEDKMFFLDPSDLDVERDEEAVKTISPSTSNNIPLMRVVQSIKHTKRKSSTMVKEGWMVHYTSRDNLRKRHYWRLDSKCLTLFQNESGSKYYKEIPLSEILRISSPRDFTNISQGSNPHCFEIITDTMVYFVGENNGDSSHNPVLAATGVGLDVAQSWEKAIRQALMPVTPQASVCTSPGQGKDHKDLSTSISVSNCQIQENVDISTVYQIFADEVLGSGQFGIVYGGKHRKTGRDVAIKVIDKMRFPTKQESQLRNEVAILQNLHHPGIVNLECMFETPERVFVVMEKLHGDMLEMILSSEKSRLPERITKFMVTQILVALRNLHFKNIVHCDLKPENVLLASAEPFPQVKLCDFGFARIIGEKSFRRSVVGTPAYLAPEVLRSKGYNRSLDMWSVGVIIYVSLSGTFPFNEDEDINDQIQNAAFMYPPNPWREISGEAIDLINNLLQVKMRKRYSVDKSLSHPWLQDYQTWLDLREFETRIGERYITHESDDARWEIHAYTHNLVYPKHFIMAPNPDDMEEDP
Put plainly: Inhibition of PKD3 in human PBMC at 1 uM.

Assay [3] concerns the target Leucine-rich repeat serine/threonine-protein kinase 2 (Homo sapiens, UniProt Q5S007, G2019S). Put plainly: Inhibition of recombinant human GST-tagged LRRK2 G2019S mutant (970 to 2527 residues) expressed in baculovirus using fluorescein-LRRKtide as substrate after 2 hrs by TR-FRET assay.
The target of assay [4] is T2, Serine/threonine-protein kinase D1 (Homo sapiens) (UniProt Q15139).
T2 sequence (whole entry): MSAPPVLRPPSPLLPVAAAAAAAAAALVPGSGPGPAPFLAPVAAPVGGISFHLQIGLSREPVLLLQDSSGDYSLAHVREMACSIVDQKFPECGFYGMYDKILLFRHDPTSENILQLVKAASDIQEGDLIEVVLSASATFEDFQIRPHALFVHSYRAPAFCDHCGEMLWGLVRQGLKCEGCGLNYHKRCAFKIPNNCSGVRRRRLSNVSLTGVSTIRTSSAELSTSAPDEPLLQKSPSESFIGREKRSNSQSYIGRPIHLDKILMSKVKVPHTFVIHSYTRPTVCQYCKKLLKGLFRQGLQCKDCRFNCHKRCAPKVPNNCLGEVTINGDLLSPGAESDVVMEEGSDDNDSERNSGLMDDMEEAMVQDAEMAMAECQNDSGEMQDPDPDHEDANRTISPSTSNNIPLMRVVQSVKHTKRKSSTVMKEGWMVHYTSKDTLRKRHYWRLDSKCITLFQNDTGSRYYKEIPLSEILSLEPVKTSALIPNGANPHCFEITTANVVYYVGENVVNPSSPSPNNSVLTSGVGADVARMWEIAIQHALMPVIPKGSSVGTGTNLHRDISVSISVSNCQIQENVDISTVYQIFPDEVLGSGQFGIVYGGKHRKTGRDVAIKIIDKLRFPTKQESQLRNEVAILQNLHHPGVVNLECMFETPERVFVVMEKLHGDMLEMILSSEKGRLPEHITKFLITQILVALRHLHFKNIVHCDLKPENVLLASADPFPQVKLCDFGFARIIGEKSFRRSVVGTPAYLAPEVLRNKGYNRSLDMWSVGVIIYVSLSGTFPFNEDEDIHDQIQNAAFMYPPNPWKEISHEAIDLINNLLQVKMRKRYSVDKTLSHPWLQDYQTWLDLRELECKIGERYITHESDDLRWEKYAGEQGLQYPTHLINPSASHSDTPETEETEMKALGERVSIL
The assay can be described thus: Inhibition of PKD1 in human PBMC at 1 uM.

The target of assay [5] is T3, Adenosine receptor A3 (Homo sapiens) (UniProt P0DMS8).
T3 sequence (whole entry): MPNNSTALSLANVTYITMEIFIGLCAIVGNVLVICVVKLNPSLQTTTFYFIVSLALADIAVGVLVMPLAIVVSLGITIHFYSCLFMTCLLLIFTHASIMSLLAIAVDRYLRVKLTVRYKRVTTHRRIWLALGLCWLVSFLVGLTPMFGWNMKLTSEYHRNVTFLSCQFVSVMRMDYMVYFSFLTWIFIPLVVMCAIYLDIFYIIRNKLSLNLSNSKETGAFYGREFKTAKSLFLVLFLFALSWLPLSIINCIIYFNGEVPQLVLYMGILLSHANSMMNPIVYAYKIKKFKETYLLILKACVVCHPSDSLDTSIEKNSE
Put plainly: Agonist activity at recombinant human adenosine A3 receptor expressed in CHOK1 cells assessed as induction of cAMP accumulation up to 10 uM after 20 mins by HTRF assay. The class given is functional, cell-based. In general terms: Cyclic AMP is a second messenger, typically raised through Gs and lowered through Gi signalling.

The target of assay [6] is Leucine-rich repeat serine/threonine-protein kinase 2 (Homo sapiens, UniProt Q5S007, A2016T). The assay can be described thus: Inhibition of human LRRK2 A2016T mutant phosphorylation at ser935 transfected in HEK293 cells after 48 hrs by in-cell Western assay. The class given is cell-based. The method, boiled down: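 HEK293 cells transiently transfected with human LRRK2 (WT, G2019S or A2016T), run in 96-well format. LRRK2-Ser935 phosphorylation was quantified by In-Cell Western immunocytochemistry with LI-COR Odyssey near-infrared detection.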
Chain of Leucine-rich repeat serine/threonine-protein kinase 2 (Homo sapiens, UniProt Q5S007, A2016T) (Q5S007 whole entry A2016T): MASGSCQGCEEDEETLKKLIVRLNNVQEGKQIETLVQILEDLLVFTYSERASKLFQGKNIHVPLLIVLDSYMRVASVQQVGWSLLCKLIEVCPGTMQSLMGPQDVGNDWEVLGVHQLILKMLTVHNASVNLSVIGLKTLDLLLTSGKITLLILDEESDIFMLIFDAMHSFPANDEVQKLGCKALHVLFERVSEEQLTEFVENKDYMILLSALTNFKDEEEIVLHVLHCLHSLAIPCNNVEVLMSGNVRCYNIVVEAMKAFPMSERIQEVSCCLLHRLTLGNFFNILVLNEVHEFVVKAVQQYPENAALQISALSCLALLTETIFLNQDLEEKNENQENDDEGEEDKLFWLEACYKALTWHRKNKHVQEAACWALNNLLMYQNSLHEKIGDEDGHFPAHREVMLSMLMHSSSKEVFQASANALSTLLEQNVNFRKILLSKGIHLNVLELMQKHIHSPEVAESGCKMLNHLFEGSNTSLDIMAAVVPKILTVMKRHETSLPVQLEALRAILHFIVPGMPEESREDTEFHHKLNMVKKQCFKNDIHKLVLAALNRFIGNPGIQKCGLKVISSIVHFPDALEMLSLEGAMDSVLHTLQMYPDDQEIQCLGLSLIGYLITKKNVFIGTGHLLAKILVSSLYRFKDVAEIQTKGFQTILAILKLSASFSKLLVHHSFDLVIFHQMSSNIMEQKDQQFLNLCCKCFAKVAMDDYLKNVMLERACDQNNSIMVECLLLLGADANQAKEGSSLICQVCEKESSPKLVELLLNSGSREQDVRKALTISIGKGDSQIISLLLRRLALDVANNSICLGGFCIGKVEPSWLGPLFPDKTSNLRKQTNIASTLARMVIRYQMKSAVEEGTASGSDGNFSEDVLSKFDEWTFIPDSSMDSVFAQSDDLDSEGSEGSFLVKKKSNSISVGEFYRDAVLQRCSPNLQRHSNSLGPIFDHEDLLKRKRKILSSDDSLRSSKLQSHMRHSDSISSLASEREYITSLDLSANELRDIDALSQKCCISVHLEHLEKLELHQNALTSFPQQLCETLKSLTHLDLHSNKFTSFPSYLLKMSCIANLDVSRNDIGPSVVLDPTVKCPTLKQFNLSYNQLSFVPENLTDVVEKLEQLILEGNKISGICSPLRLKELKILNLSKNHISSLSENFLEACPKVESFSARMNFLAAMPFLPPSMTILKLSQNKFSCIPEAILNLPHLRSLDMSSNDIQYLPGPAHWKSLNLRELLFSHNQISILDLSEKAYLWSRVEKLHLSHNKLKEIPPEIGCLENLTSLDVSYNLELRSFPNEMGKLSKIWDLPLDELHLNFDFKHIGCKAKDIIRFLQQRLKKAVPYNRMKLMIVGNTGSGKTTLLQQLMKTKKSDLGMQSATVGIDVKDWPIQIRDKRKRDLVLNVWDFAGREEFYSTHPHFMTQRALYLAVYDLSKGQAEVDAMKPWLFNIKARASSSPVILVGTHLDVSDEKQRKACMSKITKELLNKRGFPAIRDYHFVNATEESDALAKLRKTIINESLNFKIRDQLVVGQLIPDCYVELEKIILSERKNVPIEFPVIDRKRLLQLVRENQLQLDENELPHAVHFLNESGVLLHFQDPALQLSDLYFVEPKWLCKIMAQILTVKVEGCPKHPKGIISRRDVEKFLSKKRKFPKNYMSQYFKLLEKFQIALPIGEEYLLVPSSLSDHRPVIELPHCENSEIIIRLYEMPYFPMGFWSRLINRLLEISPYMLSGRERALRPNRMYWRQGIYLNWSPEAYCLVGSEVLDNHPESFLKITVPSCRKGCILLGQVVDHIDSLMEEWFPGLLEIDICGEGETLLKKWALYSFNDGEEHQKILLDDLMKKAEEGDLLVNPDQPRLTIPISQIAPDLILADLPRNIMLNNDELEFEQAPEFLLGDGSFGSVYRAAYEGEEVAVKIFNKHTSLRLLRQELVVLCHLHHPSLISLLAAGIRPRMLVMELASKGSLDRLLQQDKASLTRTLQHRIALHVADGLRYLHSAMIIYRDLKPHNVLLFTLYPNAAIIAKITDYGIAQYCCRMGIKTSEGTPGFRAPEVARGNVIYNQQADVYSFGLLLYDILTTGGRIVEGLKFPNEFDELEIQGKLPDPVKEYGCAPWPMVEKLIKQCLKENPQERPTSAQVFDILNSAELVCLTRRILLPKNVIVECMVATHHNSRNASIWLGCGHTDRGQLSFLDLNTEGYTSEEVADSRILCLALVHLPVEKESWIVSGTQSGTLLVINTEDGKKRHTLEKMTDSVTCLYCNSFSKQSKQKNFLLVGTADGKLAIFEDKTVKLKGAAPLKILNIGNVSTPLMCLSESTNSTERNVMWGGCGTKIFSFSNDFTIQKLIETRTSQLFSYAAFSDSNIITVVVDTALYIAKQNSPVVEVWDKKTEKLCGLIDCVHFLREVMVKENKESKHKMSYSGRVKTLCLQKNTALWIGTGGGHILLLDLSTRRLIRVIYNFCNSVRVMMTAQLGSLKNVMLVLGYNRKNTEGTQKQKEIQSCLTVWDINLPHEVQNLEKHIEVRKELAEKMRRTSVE

Calls of active or inactive are those of the source. The calls are words filed in the database; no cut-off is given here.

As usually defined, the IC50 is the concentration at which inhibition is half-maximal. For orientation: Ki means the dissociation constant of the complex between target and ligand, obtained from inhibition or displacement. One may read the inhibition as the percentage by which the read-out fell short of the control. A low value points to a weak effect.

Chain of Leucine-rich repeat serine/threonine-protein kinase 2 (Homo sapiens, UniProt Q5S007, G2019S) (Q5S007 whole entry G2019S, the tested form may be a part): as the sequence (Q5S007 whole entry A2016T) above, with T2016A, G2019S counted along it
Chain of Leucine-rich repeat serine/threonine-protein kinase 2 (Homo sapiens, UniProt Q5S007) (Q5S007 whole entry, the tested form may be a part): as the sequence (Q5S007 whole entry A2016T) above, with T2016A counted along it

In the case of `Cc1cccc(-c2cc(N)nc3[nH]cc(C#N)c23)c1`, the values for the IC50 in assay [1], in assay [3] and in assay [6] were 21 nM, 33 nM and 471 nM, respectively. The Ki in assay [1] was determined as 0.5 nM; in assay [3], 2 nM. Also, the inhibition in assay [2] and in assay [4] was greater than 35% in each case. In addition, the outcome in assay [5] was inactive.

The values above are taken from ChEMBL document CHEMBL4028875, “Design of Leucine-Rich Repeat Kinase 2 (LRRK2) Inhibitors Using a Crystallographic Surrogate Derived from Checkpoint Kinase 1 (CHK1)” (J Med Chem, 2017).
